The values that follow come from ChEMBL document CHEMBL1158122, “Anti-inflammatory, anti-tumor-promoting, and cytotoxic activities of constituents of marigold (Calendula officinalis) flowers” (J Nat Prod, 2006).

Series [1] has as its system Raji. Briefly: Inhibition of TPA-induced EBV-early antigen activation in human Raji cells at 1000 molar ratio relative to TPA. More on the design: scale not given: the % may be the effect or the level left. The settings on record: human gammaherpesvirus 4. In kind it is cell-based.
In series [2] the test system is Raji. The series is described as follows: Inhibition of TPA-induced EBV-early antigen activation in human Raji cells at 500 molar ratio relative to TPA. In kind it is cell-based. The note with it: human gammaherpesvirus 4. Also noted: scale not given: the % may be the effect or the level left.
For series [3], the system named is Raji. The series is described as follows: Inhibition of TPA-induced EBV-early antigen activation in human Raji cells at 100 molar ratio relative to TPA. The format is cell-based. Also noted: scale not given: the % may be the effect or the level left. The settings on record: human gammaherpesvirus 4.
For series [4], the system named is Raji. Briefly: Inhibition of TPA-induced EBV-early antigen activation in human Raji cells at 10 molar ratio relative to TPA. The note with it: human gammaherpesvirus 4. More on the design: scale not given: the % may be the effect or the level left. The format is cell-based.
The nature of series [5]: Inhibition of TPA-induced EBV-early antigen activation in human Raji cells relative to TPA. The format is cell-based, human gammaherpesvirus 4.
Series [6] in a line: Cytotoxicity against human Raji cells assessed as cell viability at 1000 molar ratio. In kind it is cell-based. The note with it: read-out: Activity. Summed up:
(§1)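 Raji cells were treated with 32 pmol TPA to induce EBV early antigen activation. The test agent was added at 10, 100, 500 or 1000 mol ratio relative to TPA, and Raji cell viability was measured alongside EA activation.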

Series [7] can be described thus: Cytotoxicity against human Raji cells assessed as cell viability at 500 molar ratio. The format is cell-based. The settings on record: read-out: Activity. Summed up: as §1
Series [8] is described as follows: Cytotoxicity against human Raji cells assessed as cell viability at 100 molar ratio. In kind it is cell-based. The note with it: read-out: Activity. Summed up: as §1
Series [9] is described as follows: Cytotoxicity against human Raji cells assessed as cell viability at 10 molar ratio. The note with it: read-out: Activity. In kind it is cell-based. A digest of the protocol: as §1
Another series has as its system Mus musculus. Briefly: Antiinflammatory activity against TPA-induced ear edema in mouse. The format is functional. A digest of the protocol:
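Specific-pathogen-free female ICR mice were housed five per cage at 24 ± 2 °C. Inflammation was induced on the ear with TPA at 1 µg/ear, and the test agent was applied per ear. Ear edema inhibition was expressed as ID50 in mg per ear.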

Take `CCCCOC(=O)[C@H]1O[C@@H](O[C@H]2CC[C@]3(C)[C@H]4CC=C5[C@@H]6CC(C)(C)CC[C@]6(C(=O)O[C@@H]6O[C@H](CO)[C@@H](O)[C@H](O)[C@H]6O)CC[C@@]5(C)[C@]4(C)CC[C@H]3C2(C)C)[C@H](O)[C@@H](O[C@@H]2O[C@H](CO)[C@H](O)[C@H](O)[C@H]2O)[C@@H]1O`: the Activity came to 5.4% in the series with Raji [1], 41.5% with Raji [2], 70.1% in the series with Raji [3] and 100% with Raji [4]. The IC50 in [5] was 471 molar ratio. Besides, in [6], the viability at 1000 molar ratio is 70%. In addition, the viability at 500 molar ratio in series [7] is above 80%. In series [8], the viability at 100 molar ratio is above 80%. Also, in series [9], the viability at 10 molar ratio is above 80%. In addition, the ID50 in the series with Mus musculus came to 0.06 mg.

Turning to `COC(=O)[C@H]1O[C@@H](O[C@H]2CC[C@]3(C)[C@H]4CC=C5[C@@H]6CC(C)(C)CC[C@]6(C(=O)O[C@@H]6O[C@H](CO)[C@@H](O)[C@H](O)[C@H]6O)CC[C@@]5(C)[C@]4(C)CC[C@H]3C2(C)C)[C@H](O)[C@@H](O[C@@H]2O[C@H](CO)[C@H](O)[C@H](O)[C@H]2O)[C@@H]1O`, the Activity in the series with Raji [1] is 14.4%; in the series with Raji [2], 52.1%; in the series with Raji [3], 74.3%; in the series on Raji [4], 100%. This molecule also gave an IC50 in [5] of 480 molar ratio. For the same molecule, in series [6], the viability at 1000 molar ratio turned out to be 70%. The viability at 500 molar ratio in series [7] is above 80%. Further, the viability at 100 molar ratio in series [8] is above 80%. The viability at 10 molar ratio in series [9] is above 80%. Moreover, the ID50 in the series on Mus musculus came out at 0.1 mg.

`CC1(C)CC[C@]2(C(=O)O[C@@H]3O[C@H](CO)[C@@H](O)[C@H](O)[C@H]3O)CC[C@]3(C)C(=CC[C@@H]4[C@@]5(C)CC[C@H](O[C@@H]6O[C@H](C(=O)O)[C@@H](O)[C@H](O[C@@H]7O[C@H](CO)[C@H](O)[C@H](O)[C@H]7O)[C@H]6O)C(C)(C)[C@@H]5CC[C@]43C)[C@@H]2C1` [CALENDULAGYCOSIDE C]: the Activity with Raji [1] was 13.2%; in the series with Raji [2], 51%; in the series on Raji [3], 73.1%; in the series with Raji [4], 100%. Also, the IC50 in [5] was 475 molar ratio. Also, the viability at 1000 molar ratio in series [6] was 70%. Moreover, the viability at 500 molar ratio in series [7] was above 80%. The viability at 100 molar ratio in [8] is above 80%. For the same molecule, the viability at 10 molar ratio in series [9] is above 80%. Also, the ID50 in the series on Mus musculus was 0.2 mg.

For `C[C@@H]1O[C@@H](OC[C@H]2O[C@@H](Oc3c(-c4ccc(O)c(O)c4)oc4cc(O)cc(O)c4c3=O)[C@H](O)[C@@H](O)[C@@H]2O)[C@H](O)[C@H](O)[C@H]1O` [RUTIN], in the series on Raji [4], the Activity was 100%. Besides, the IC50 in series [5] came out at 578 molar ratio. Moreover, the viability at 1000 molar ratio in series [6] worked out at 70%. The viability at 500 molar ratio in series [7] is above 80%. In addition, in [8], the viability at 100 molar ratio was above 80%. For the same molecule, the viability at 10 molar ratio in series [9] was above 80%.

In the case of `COc1cc(-c2oc3cc(O)cc(O)c3c(=O)c2O[C@@H]2O[C@H](CO[C@@H]3O[C@@H](C)[C@H](O)[C@@H](O)[C@H]3O)[C@@H](O)[C@H](O)[C@H]2O)ccc1O` [NARCISSIN], the Activity came out at 16.3% with Raji [1], 62.4% in the series with Raji [2], 84.3% in the series on Raji [3] and 100% with Raji [4]. Moreover, in series [5], the IC50 stood at 585 molar ratio. In series [6], the viability at 1000 molar ratio was determined as 70%. Besides, the viability at 500 molar ratio in [7] was above 80%. In addition, the viability at 100 molar ratio in series [8] is above 80%. Further, the viability at 10 molar ratio in [9] was above 80%.

Consider `C[C@]12CCC(=O)C=C1CC[C@@H]1[C@@H]2[C@@H](O)C[C@@]2(C)[C@H]1CC[C@]2(O)C(=O)CO` [HYDROCORTISONE], for which the ID50 with Mus musculus amounted to 0.03 mg.

For the molecule `CC1(C)CC[C@]2(C(=O)O[C@@H]3O[C@H](CO)[C@@H](O)[C@H](O)[C@H]3O)CC[C@]3(C)C(=CC[C@@H]4[C@@]5(C)CC[C@H](O[C@@H]6O[C@H](C(=O)O)[C@@H](O)[C@H](O[C@@H]7O[C@H](CO)[C@H](O)[C@H](O)[C@H]7O)[C@H]6O[C@@H]6O[C@H](CO)[C@@H](O)[C@H](O)[C@H]6O)C(C)(C)[C@@H]5CC[C@]43C)[C@@H]2C1` [CALENDULAGYCOSIDE A], the Activity in the series with Raji [1] worked out at 15.8%; in the series with Raji [2], 52.3%; in the series on Raji [3] it was 75.3%; in the series with Raji [4] it was 75.3%. In [5], the IC50 was 484 molar ratio. In addition, in [6], the viability at 1000 molar ratio came to 70%. Moreover, the viability at 500 molar ratio in series [7] is above 80%. Moreover, in series [8], the viability at 100 molar ratio is above 80%. Moreover, in series [9], the viability at 10 molar ratio is above 80%. Besides, the ID50 in the series with Mus musculus is given as 0.32 mg.

Consider `COc1cc(-c2oc3cc(O)cc(O)c3c(=O)c2O[C@@H]2O[C@H](CO)[C@@H](O)[C@H](O)[C@H]2O[C@@H]2O[C@@H](C)[C@H](O)[C@@H](O)[C@H]2O)ccc1O`, for which the Activity is 14.1% with Raji [1], 60% with Raji [2], 81.1% with Raji [3] and 100% in the series with Raji [4]. In series [5], the IC50 stood at 574 molar ratio. Further, the viability at 1000 molar ratio in series [6] worked out at 70%. For the same molecule, the viability at 500 molar ratio in series [7] was above 80%. The viability at 100 molar ratio in [8] is above 80%. Moreover, the viability at 10 molar ratio in series [9] was above 80%.

As for `COc1cc(-c2oc3cc(O)cc(O)c3c(=O)c2O[C@@H]2O[C@H](CO[C@@H]3O[C@@H](C)[C@H](O)[C@@H](O)[C@H]3O)[C@@H](O)[C@H](O)[C@H]2O[C@@H]2O[C@@H](C)[C@H](O)[C@@H](O)[C@H]2O)ccc1O`, the Activity is 19.6% in the series on Raji [1], 64.8% in the series with Raji [2], 86% in the series with Raji [3] and 100% in the series with Raji [4]. This molecule also displayed an IC50 in series [5] of 592 molar ratio. Further, the viability at 1000 molar ratio in series [6] was found to be 70%. The viability at 500 molar ratio in series [7] was above 80%. In series [8], the viability at 100 molar ratio is above 80%. Moreover, the viability at 10 molar ratio in [9] is above 80%.

`COc1ccc2c(c1)c(CC(=O)O)c(C)n2C(=O)c1ccc(Cl)cc1` [INDOMETHACIN] gave an ID50 in the series with Mus musculus of 0.3 mg.

In the case of `O=c1c(O[C@@H]2O[C@H](CO)[C@@H](O)[C@H](O)[C@H]2O)c(-c2ccc(O)c(O)c2)oc2cc(O)cc(O)c12` [ISOQUERCETIN], the Activity with Raji [1] came to 14.1%; in the series with Raji [2] it was 58%; in the series on Raji [3], 78.5%; with Raji [4], 100%. The IC50 in series [5] is 570 molar ratio. Besides, the viability at 1000 molar ratio in [6] came to 70%. For the same molecule, in series [7], the viability at 500 molar ratio was above 80%. Further, the viability at 100 molar ratio in series [8] was above 80%. For the same molecule, in [9], the viability at 10 molar ratio was above 80%.

Consider `COC(=O)[C@H]1O[C@@H](O[C@H]2CC[C@]3(C)[C@H]4CC=C5[C@@H]6CC(C)(C)CC[C@]6(C(=O)O[C@@H]6O[C@H](CO)[C@@H](O)[C@H](O)[C@H]6O)CC[C@@]5(C)[C@]4(C)CC[C@H]3C2(C)C)[C@H](O[C@@H]2O[C@H](CO)[C@@H](O)[C@H](O)[C@H]2O)[C@@H](O[C@@H]2O[C@H](CO)[C@H](O)[C@H](O)[C@H]2O)[C@@H]1O`, for which the Activity came out at 16% in the series with Raji [1], 53.6% in the series on Raji [2], 77.8% with Raji [3] and 100% with Raji [4]. The IC50 in series [5] came out at 487 molar ratio. Also, in series [6], the viability at 1000 molar ratio amounted to 70%. For the same molecule, the viability at 500 molar ratio in series [7] is above 80%. For the same molecule, the viability at 100 molar ratio in series [8] was above 80%. Further, the viability at 10 molar ratio in [9] is above 80%. The ID50 in the series on Mus musculus is 0.06 mg.

Turning to `CC1=C(/C=C/C(C)=C/C=C/C(C)=C/C=C/C=C(C)/C=C/C=C(C)/C=C/C2=C(C)CCCC2(C)C)C(C)(C)CCC1` [BETA CAROTENE], the Activity was 8.6% with Raji [1] and 100% with Raji [4]. In addition, the IC50 in series [5] is listed as 397 molar ratio. In series [7], the viability at 500 molar ratio is above 80%. Further, in series [8], the viability at 100 molar ratio is above 80%. The viability at 10 molar ratio in [9] is above 80%.

On to `CCCCOC(=O)[C@H]1O[C@@H](O[C@H]2CC[C@]3(C)[C@H]4CC=C5[C@@H]6CC(C)(C)CC[C@]6(C(=O)O[C@@H]6O[C@H](CO)[C@@H](O)[C@H](O)[C@H]6O)CC[C@@]5(C)[C@]4(C)CC[C@H]3C2(C)C)[C@H](O[C@@H]2O[C@H](CO)[C@@H](O)[C@H](O)[C@H]2O)[C@@H](O[C@@H]2O[C@H](CO)[C@H](O)[C@H](O)[C@H]2O)[C@@H]1O`, for which the Activity in the series with Raji [1] is 10.6%; in the series on Raji [2], 43.2%; in the series on Raji [3], 71.6%; in the series on Raji [4], 100%. In series [5], this molecule returned an IC50 of 480 molar ratio. Further, the viability at 1000 molar ratio in series [6] came to 70%. Besides, the viability at 500 molar ratio in series [7] is above 80%. The viability at 100 molar ratio in series [8] is above 80%. In addition, the viability at 10 molar ratio in [9] was above 80%. The molecule further had an ID50 in the series on Mus musculus of 0.06 mg.
